Usually IC50 stands for the point on the concentration scale where inhibition reaches its midpoint. Higher therefore signals weaker potency.

SMILES strings stand for the structures.

Sequence of Phosphatidylinositol 4,5-bisphosphate 3-kinase catalytic subunit alpha isoform (P42336 whole entry, canonical isoform): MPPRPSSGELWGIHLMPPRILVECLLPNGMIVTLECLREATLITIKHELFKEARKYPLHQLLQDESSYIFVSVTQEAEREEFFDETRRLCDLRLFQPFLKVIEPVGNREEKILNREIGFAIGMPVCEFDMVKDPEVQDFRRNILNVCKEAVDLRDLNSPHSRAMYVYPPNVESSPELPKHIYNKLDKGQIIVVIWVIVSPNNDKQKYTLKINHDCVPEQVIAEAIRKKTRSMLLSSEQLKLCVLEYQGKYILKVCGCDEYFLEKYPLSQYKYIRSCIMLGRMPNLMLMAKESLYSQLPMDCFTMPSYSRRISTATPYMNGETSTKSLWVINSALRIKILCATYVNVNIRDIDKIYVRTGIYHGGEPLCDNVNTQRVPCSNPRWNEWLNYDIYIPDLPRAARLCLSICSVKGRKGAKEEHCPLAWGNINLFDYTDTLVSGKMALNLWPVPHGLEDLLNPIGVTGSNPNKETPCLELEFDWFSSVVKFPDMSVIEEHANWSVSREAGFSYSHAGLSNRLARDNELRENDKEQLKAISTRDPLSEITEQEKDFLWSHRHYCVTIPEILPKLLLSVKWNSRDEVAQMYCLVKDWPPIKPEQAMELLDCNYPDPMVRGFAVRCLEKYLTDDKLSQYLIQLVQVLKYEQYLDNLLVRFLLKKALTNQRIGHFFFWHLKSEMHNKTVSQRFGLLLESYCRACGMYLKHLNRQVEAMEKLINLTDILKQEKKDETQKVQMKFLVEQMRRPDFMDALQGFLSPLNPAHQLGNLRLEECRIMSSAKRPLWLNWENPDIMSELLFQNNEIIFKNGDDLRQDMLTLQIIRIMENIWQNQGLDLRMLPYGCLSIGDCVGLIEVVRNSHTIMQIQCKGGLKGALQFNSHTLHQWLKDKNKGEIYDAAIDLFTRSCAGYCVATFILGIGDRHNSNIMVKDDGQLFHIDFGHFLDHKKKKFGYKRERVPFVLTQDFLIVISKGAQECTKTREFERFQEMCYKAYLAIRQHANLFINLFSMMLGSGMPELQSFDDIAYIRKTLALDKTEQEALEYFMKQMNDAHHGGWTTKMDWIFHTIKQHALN

The first test concerns the target DNA-dependent protein kinase catalytic subunit (Homo sapiens, UniProt P78527). The test can be described thus: Inhibition of DNA dependent protein kinase isolated from HeLa cells. The format is cell-free.
Details: not given
With `O=c1cc(-c2ccccc2Cl)oc2c1ccc1ccccc12`, the IC50 is over 10 µM.
Compound `COc1ccc2c(=O)cc(N3CCOCC3)oc2c1` displayed an IC50 of 0.95 µM.
`COc1ccc2oc(=O)cc(N3CCOCC3)c2c1` showed an IC50 of 1.75 µM.
The compound `Nc1cccc(-c2cc(=O)c3ccc4ccccc4c3o2)c1` displayed an IC50 of over 10 µM.
Compound `CC(C)(C)c1ccc(-c2cc(=O)c3ccc4ccccc4c3o2)cc1` returned an IC50 of over 10 µM.
On the same count and under the same terms, to `O=c1cc(N2CCOCC2)oc2cc3ccccc3cc12` belongs 0.39 µM; to `O=c1cc(N2CCC(O)C2)oc2c1ccc1ccccc12` (stereo not given), 9.27 µM.
On the same count and under the same terms, to `O=c1cc(N2CCSCC2)oc2c(-c3ccccc3)cccc12` belongs 1.61 µM; to `C#CCCN(C)c1cc(=O)n2ccc3ccccc3c2n1`, over 10 µM.
Same read-out and setting: to `O=c1cc(N2CCCCC2)oc2c(-c3ccccc3)cccc12` belongs 4.67 µM.
The compound `O=c1cc(N2CCCCC2)c2ccccc2o1` came in with an IC50 of 8.81 µM.
On the same count and under the same terms, for `CC1(C)CN(c2cc(=O)n3ccc4ccccc4c3n2)CCO1` the value was 6.71 µM.
For `S=c1cc(N2CCOCC2)oc2c1ccc1ccccc12`, half-maximal inhibition (IC50) required 0.26 µM.
With `CC1(C)CN(c2cc(=O)c3ccc4ccccc4c3o2)CCO1`, the IC50 stood at 3.52 µM.
Compound `COc1cccc2c(N3CCOCC3)cc(=O)oc12` displayed an IC50 of 10.9 µM.
Same read-out and setting: for `C[C@@H]1CN(c2cc(=O)n3ccc4ccccc4c3n2)C[C@H](C)O1` the value was 3.25 µM; for `O=c1cc(-c2cccc([N+](=O)[O-])c2)oc2c1ccc1ccccc12`, over 10 µM.
As to `O=c1cc(NCCO)nc2c3ccccc3ccn12`, the IC50 is over 10 µM.
Same read-out and setting: for `COc1ccc2c(N3CCOCC3)cc(=O)oc2c1` the value was 11.3 µM.
Still for that read-out and setting: for `O=c1cc(N2CCOCC2)c2cc3ccccc3cc2o1` the value was 3.24 µM; for `O=c1cc(N2CCOc3ccccc32)oc2c1ccc1ccccc12`, over 10 µM; for `O=c1cc(-c2cccnc2)oc2c1ccc1ccccc12`, 1.92 µM.
On the same count and under the same terms, to `O=c1cc(-c2ccncc2)oc2c1ccc1ccccc12` belongs over 10 µM; to `O=c1cc(NCC(O)CO)nc2c3ccccc3ccn12` (stereo not given), 8.46 µM; to `CC(O)CNc1cc(=O)n2ccc3ccccc3c2n1` (stereo not given), over 10 µM.
Turning to `O=c1cc(N2CCOCC2)c2c(ccc3ccccc32)o1`, the IC50 is 1.9 µM.
`O=c1cc(NCC2CCCO2)nc2c3ccccc3ccn12` (stereo not given) returned an IC50 of over 10 µM.
Still for that read-out and setting: for `CN(CCO)c1cc(=O)n2ccc3ccccc3c2n1` the value was over 10 µM; for `O=c1cc(N(CCO)Cc2ccccc2)nc2c3ccccc3ccn12`, over 10 µM.
The same measure, in the same setting: for `O=c1cc(N2CCNCC2)oc2c1ccc1ccccc12` the value was over 10 µM; for `O=c1cc(N2CCCC2)nc2c3ccccc3ccn12`, 6.68 µM; for `O=c1cc(N2CCOCC2)nc2ccccn12`, 2 µM.
The same measure, in the same setting: to `O=c1cc(NCCOc2ccccc2Br)oc2c1ccc1ccccc12` belongs over 10 µM; to `O=c1cc(N2CCOCC2)oc2c3c(ccc12)CCCC3`, 0.36 µM; to `O=c1cc(N2CCSCC2)nc2c3ccccc3ccn12`, 1.69 µM.
Consider `O=c1cc(N2CCOCC2)nc2c3ccccc3ccn12`, for which the IC50 worked out at 0.28 µM.
On the same count and under the same terms, to `Nc1ccc(-c2cc(=O)c3ccc4ccccc4c3o2)cc1` belongs 7.7 µM; to `CN1CCN(c2cc(=O)n3ccc4ccccc4c3n2)CC1`, over 10 µM; to `CC1CN(c2cc(=O)c3ccc4ccccc4c3o2)CC(C)O1` (stereo not given), 4.14 µM.
As for `CC1CCC(C)N(c2cc(=O)n3ccc4ccccc4c3n2)C1` (stereo not given), the IC50 is over 10 µM.
Same read-out and setting: for `O=c1cc(N2CCOCC2)c2cc(Cl)ccc2o1` the value was 3.27 µM; for `Cc1cccc2c(=O)cc(N3CCOCC3)oc12`, 1.65 µM; for `O=c1cc(N2CCSCC2)c2cc3ccccc3cc2o1`, 5.15 µM.
On the same count and under the same terms, for `CCC1CN(c2cc(=O)n3ccc4ccccc4c3n2)CCO1` (stereo not given) the value was over 10 µM; for `O=c1cc(N2CCOC(CO)C2)nc2c3ccccc3ccn12` (stereo not given), over 10 µM.
The compound `O=c1cc(N2CCCC2)oc2c1ccc1ccccc12` returned a 50% inhibitory concentration (IC50) of 6.17 µM.
The compound `COc1cccc2oc(=O)cc(N3CCOCC3)c12` returned an IC50 of over 10 µM.
On the same count and under the same terms, for `O=c1cc(-c2ccc([N+](=O)[O-])cc2)oc2c1ccc1ccccc12` the value was over 10 µM.
The same measure, in the same setting: for `OCCOCC/N=c1\cc(O)c2ccc3ccccc3c2o1` the value was over 10 µM; for `O=c1cc(N2CC[C@@H](O)C2)nc2c3ccccc3ccn12`, 6.49 µM.
`O=c1cc(N(CCO)CCO)nc2c3ccccc3ccn12` came in with a half-maximal inhibitory concentration (IC50) of over 10 µM.
`CN(CC(O)c1ccccc1)c1cc(=O)n2ccc3ccccc3c2n1` (stereo not given): inhibition was half-maximal at 10.5 µM (IC50).
On the same count and under the same terms, for `O=c1cc(N2CCC[C@H](CO)C2)oc2c1ccc1ccccc12` the value was over 10 µM.
Take `O=c1cc(-c2ccc(F)cc2)oc2c1ccc1ccccc12`: the IC50 was over 10 µM.
The same measure, in the same setting: to `O=c1cc(N2CCSCC2)oc2c1ccc1ccccc12` belongs 1.38 µM.
Same read-out and setting: for `O=c1cc(N2CC=CC2)nc2c3ccccc3ccn12` the value was 2.81 µM; for `Cc1ccc2oc(=O)cc(N3CCOCC3)c2c1`, 5.35 µM.
Still for that read-out and setting: to `O=c1cc(-c2ccccc2F)oc2c1ccc1ccccc12` belongs 8.59 µM; to `O=c1cc(N2CCCOCC2)oc2c1ccc1ccccc12`, 2.01 µM; to `O=c1cc(N2CCOCC2)c2ccccc2o1`, 4.82 µM.
Take `O=c1cc(N2CCCCC2)oc2c1ccc1ccccc12`: the IC50 was found to be 3.81 µM.
The same measure, in the same setting: for `O=c1cc(-c2cccc(Cl)c2)oc2c1ccc1ccccc12` the value was over 10 µM.
Same read-out and setting: to `O=c1cc(N2CCOCC2)oc2ccc(-c3ccccc3)cc12` belongs 2.24 µM.
Same read-out and setting: to `Cc1cccc2c(N3CCOCC3)cc(=O)oc12` belongs 8.05 µM; to `Nc1ccccc1-c1cc(=O)c2ccc3ccccc3c2o1`, over 10 µM.
Regarding `O=c1cc(NCC(O)c2cccc(O)c2)nc2c3ccccc3ccn12` (stereo not given), the IC50 was over 10 µM.
The same measure, in the same setting: to `O=c1cc(-c2ccc(Cl)cc2)oc2c1ccc1ccccc12` belongs over 10 µM; to `O=c1cc(NCC2CCCO2)oc2c1ccc1ccccc12` (stereo not given), over 10 µM; to `O=c1cc(-c2ccccc2[N+](=O)[O-])oc2c1ccc1ccccc12`, over 10 µM.
The same measure, in the same setting: for `O=c1cc(N2CC[S+]([O-])CC2)oc2c(-c3ccccc3)cccc12` the value was 5.71 µM.
For the compound `O=c1cc(N2C[C@H]3C[C@@H]2CO3)oc2c1ccc1ccccc12`, half-maximal inhibition (IC50) required 3.19 µM.
`O=c1cc(-c2cccc(F)c2)oc2c1ccc1ccccc12`: half-maximal inhibition (IC50) required 5.71 µM.
As for `CN1CCN(c2cc(=O)c3ccc4ccccc4c3o2)CC1`, the IC50 was over 10 µM.
Same read-out and setting: to `COc1cccc2c(=O)cc(N3CCOCC3)oc12` belongs 1.2 µM; to `O=c1cc(-c2ccccc2)oc2c1ccc1ccccc12` [ALPHA-NAPHTHOFLAVONE], 4.98 µM.
On the same count and under the same terms, for `O=c1cc(-c2ccccc2)oc2ccccc12` [FLAVONE] the value was over 10 µM.

In another test the target is T1, Serine-protein kinase ATM (Homo sapiens, UniProt Q13315). The test can be described thus: Inhibition of ATM kinase using rabbit polyclonal antisera. Further details: species or system Oryctolagus cuniculus. As to conditions: target entry is the homologue from another species. The procedure, abridged:
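ATM kinase activity assayed following a previously published method, using rabbit polyclonal antisera raised against the COOH-terminal 400 amino acids of ATM.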
With `O=c1cc(N2CCOCC2)oc2c(-c3ccccc3)cccc12` [LY-294002], the IC50 was over 100 µM.

The next test addresses Phosphatidylinositol 4,5-bisphosphate 3-kinase catalytic subunit alpha isoform (Homo sapiens, UniProt P42336). The test can be described thus: Inhibition of Phosphatidylinositol 3-kinase.
Details: not given
The essentials: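 PI 3-kinase assay run following a prior method, with baculovirus-derived recombinant human p110α and p85α.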
The compound `O=c1cc(N2CCSCC2)oc2c(-c3ccccc3)cccc12` yielded an IC50 of over 100 µM.
Still for that read-out and setting: to `O=c1cc(N2CCCCC2)oc2c(-c3ccccc3)cccc12` belongs over 100 µM.
`O=c1cc(N2CCOCC2)nc2c3ccccc3ccn12` showed an IC50 of over 100 µM.
Compound `CC1CN(c2cc(=O)c3ccc4ccccc4c3o2)CCO1` (stereo not given) showed an IC50 of 2.4 µM.

The target in the next test is Serine/threonine-protein kinase mTOR (Homo sapiens, UniProt P42345). Description: Inhibition of mTOR protein isolated from HeLa cells.
Details: not given
The essentials:
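mTOR immunoprecipitated from HeLa cell cytoplasmic extract. Activity measured following a prior method, with recombinant PHAS-1 as substrate.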
For `O=c1cc(N2CCOCC2)nc2c3ccccc3ccn12`, the IC50 was found to be 5.3 µM.
`CC1CN(c2cc(=O)c3ccc4ccccc4c3o2)CCO1` (stereo not given) showed an IC50 of 4.8 µM.

The next test concerns the target T1, Serine-protein kinase ATM. Description: Inhibition of ATM kinase using rabbit polyclonal antisera; No inhibition observed at 100 uM. As to conditions: target entry is the homologue from another species. Further details: species or system Oryctolagus cuniculus.
`O=c1cc(N2CCOCC2)oc2c1ccc1ccccc12` had an IC50 of over 100 µM.
The same measure, in the same setting: for `O=c1cc(N2CCOCC2)nc2c3ccccc3ccn12` the value was over 100 µM; for `CC1CN(c2cc(=O)c3ccc4ccccc4c3o2)CCO1` (stereo not given), over 100 µM.

The next test deals with T2, Serine/threonine-protein kinase ATR (Homo sapiens, UniProt Q13535). Description: Inhibition of ATR kinase using rabbit polyclonal antisera; No inhibition observed at 100 uM. Further details: species or system Oryctolagus cuniculus. Particulars: target entry is the homologue from another species.
T2 sequence (Q13535 whole entry): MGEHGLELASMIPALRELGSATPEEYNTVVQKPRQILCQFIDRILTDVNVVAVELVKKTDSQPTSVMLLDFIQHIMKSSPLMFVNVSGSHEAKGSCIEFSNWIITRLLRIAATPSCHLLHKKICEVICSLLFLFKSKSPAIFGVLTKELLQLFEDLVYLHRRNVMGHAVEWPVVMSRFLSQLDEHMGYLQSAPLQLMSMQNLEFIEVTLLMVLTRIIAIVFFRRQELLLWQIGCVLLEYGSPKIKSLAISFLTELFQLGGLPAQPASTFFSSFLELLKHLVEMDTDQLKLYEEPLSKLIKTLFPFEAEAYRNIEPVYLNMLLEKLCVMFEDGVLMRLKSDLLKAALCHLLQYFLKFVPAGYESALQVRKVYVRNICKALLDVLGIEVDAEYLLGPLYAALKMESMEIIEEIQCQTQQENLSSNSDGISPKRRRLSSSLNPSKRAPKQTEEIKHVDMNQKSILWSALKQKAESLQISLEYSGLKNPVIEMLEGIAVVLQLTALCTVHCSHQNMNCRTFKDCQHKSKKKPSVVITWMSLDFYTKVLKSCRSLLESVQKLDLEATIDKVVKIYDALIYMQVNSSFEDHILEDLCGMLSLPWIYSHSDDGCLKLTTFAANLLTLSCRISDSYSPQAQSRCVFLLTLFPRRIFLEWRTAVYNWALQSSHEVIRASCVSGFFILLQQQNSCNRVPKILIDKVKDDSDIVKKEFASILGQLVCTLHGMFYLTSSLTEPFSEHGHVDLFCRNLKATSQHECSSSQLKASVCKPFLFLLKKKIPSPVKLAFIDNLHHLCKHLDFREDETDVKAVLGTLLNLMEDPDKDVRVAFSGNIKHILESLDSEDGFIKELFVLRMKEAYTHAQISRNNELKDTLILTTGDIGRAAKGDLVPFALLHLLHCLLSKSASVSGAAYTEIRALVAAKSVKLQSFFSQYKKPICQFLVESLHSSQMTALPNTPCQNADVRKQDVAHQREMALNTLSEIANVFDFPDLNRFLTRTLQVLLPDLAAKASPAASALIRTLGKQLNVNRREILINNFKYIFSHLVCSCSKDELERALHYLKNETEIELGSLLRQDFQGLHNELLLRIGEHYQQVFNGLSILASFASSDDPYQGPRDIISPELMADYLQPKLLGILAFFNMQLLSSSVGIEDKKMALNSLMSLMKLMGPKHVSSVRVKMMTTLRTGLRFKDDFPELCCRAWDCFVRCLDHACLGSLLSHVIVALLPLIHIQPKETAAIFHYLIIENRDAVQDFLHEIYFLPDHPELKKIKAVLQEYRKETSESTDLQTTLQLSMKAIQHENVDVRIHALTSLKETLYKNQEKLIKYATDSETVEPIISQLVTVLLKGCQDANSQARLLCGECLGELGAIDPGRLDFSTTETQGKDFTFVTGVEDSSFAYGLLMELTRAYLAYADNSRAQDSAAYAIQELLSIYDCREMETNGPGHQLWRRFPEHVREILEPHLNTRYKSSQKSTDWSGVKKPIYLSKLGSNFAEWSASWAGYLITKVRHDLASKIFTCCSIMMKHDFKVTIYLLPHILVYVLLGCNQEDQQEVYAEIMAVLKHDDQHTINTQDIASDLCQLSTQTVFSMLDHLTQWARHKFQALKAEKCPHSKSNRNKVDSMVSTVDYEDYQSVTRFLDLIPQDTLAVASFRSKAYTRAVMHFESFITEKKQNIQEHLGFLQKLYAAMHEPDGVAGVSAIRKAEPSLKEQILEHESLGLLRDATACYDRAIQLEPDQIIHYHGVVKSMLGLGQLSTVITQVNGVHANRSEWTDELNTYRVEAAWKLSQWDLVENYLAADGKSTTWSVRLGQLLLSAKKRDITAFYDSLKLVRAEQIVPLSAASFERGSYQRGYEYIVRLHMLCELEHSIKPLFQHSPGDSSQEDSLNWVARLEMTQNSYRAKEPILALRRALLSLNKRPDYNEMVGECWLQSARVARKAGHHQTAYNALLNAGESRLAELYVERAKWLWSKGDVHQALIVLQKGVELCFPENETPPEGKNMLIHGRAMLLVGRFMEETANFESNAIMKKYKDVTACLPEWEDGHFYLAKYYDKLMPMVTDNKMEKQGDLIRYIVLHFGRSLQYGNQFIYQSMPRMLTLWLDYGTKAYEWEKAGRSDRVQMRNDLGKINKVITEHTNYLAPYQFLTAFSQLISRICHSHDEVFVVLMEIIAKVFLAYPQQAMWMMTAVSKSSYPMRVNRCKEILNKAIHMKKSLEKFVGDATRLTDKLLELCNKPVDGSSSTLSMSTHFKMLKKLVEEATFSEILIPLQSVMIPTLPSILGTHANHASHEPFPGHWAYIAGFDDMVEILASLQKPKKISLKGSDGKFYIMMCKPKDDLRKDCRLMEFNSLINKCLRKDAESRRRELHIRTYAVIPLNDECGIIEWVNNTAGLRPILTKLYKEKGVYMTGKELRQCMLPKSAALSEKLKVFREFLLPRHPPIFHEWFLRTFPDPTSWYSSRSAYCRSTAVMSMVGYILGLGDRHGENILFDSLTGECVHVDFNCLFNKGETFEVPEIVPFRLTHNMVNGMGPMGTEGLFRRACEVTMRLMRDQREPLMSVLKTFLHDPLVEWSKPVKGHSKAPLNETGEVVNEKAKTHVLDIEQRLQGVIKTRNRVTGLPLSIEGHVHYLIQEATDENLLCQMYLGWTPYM
In turn, `O=c1cc(N2CCOCC2)oc2c1ccc1ccccc12` registered an IC50 of over 100 µM.
Compound `O=c1cc(N2CCOCC2)nc2c3ccccc3ccn12` gave a 50% inhibitory concentration (IC50) of over 100 µM.
Still for that read-out and setting: to `CC1CN(c2cc(=O)c3ccc4ccccc4c3o2)CCO1` (stereo not given) belongs over 100 µM.

A further test deals with T2, Serine/threonine-protein kinase ATR. Description: Inhibition of ATR kinase using rabbit polyclonal antisera. Also on record: species or system Oryctolagus cuniculus. Particulars: target entry is the homologue from another species. The essentials: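 ATR kinase activity measured following earlier published methods, using antisera raised against ATR amino acids 400–480.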
On to `O=c1cc(N2CCOCC2)oc2c(-c3ccccc3)cccc12` [LY-294002], for which the half-inhibitory concentration (IC50) was over 100 µM.

(Values after ChEMBL document CHEMBL1141182, “Selective benzopyranone and pyrimido[2,1-a]isoquinolin-4-one inhibitors of DNA-dependent protein kinase: synthesis, structure-activity studies, and radiosensitization of a human tumor cell line in vitro” (J Med Chem, 2005).)
